Assay results collected from several papers.
Each line is one published result; the experiments were not run side by side.
Cell line: HT-29
Effect on: cell growth or viability

SMILES	assay	conditions	inhibition [%]
COc1ccc(C(=O)/C=C/c2cc3c(cc2Br)OCO3)cc1S(N)(=O)=O	SRB	10 µM	100
COc1ccc2c(c1)/C(=N/NC(=O)c1cc3ccccc3[nH]1)C(=O)N2		30 µM	36.5
COc1cc2ncnc(NN=C3C(=O)Nc4ccc(Br)cc43)c2cc1OC		10 µM	18.6
CN1C(=O)/C(=N\NC(=O)c2cc3ccccc3[nH]2)c2ccccc21		30 µM	78.5
COc1cc2ncnc(NN=C3C(=O)Nc4ccc(C)cc43)c2cc1OC		30 µM	49.3
COc1ccc(C(=O)/C=C/c2ccc(Cl)c(Cl)c2)cc1S(N)(=O)=O	SRB	10 µM	150
COc1ccc2c(c1)C(=NNc1nc(-c3ccc(OC)c(OC)c3)nc3ccccc13)C(=O)N2		30 µM	6.2
O=C(N/N=C1\C(=O)N(c2ccccc2)c2ccccc21)c1cc2ccccc2[nH]1		30 µM	97
COc1ccc(C(=O)/C=C/c2cccc3ccccc23)cc1S(N)(=O)=O	SRB	10 µM	140
O=C1Nc2ccccc2C1=NNc1nnc(Cc2ccccc2)c2ccccc12		30 µM	87.6
COc1ccc(C2=Nn3c(NN=C4C(=O)Nc5ccc(Cl)cc54)nnc3SC2)cc1	SRB	10 µM	27
COc1ccc2c(c1)C(=NNc1nnc(Cc3ccccc3)c3ccccc13)C(=O)N2		30 µM	9.3
CCN(CC)CCNC(=O)c1c(C)[nH]c(/C=C2\C(=O)Nc3ccc(F)cc32)c1C		30 µM	59.5
O=C1Nc2ccc(Cl)cc2/C1=N/NC(=O)c1cc2ccccc2[nH]1		30 µM	29.4
COc1ccc(C(=O)/C=C/c2cccc(Cl)c2)cc1S(N)(=O)=O	SRB	10 µM	99
CN1C(=O)/C(=N\NC(=O)c2cc3ccccc3[nH]2)c2cc(Br)ccc21		30 µM	95.2
COc1ccc(C(=O)/C=C/c2cccc(Br)c2)cc1S(N)(=O)=O	SRB	10 µM	156
CN1C(=O)/C(=N\NC(=O)c2cc3ccccc3[nH]2)c2cc(F)ccc21		30 µM	91.3
COc1cc2ncnc(NN=C3C(=O)Nc4ccc(F)cc43)c2cc1OC		10 µM	13.2
COc1ccc(C(=O)/C=C/c2ccc3c(c2)OCCO3)cc1S(N)(=O)=O	SRB	10 µM	67
